This note sets out measurements from article PMC8001668 (International Journal of Nanomedicine, 2021).

Each structure is given as a SMILES string.

The test system of series [1] is MCF-7 cells. Nature of the series: In vitro cytotoxicity, MTT assay. The format is cell-based, Human. Conditions: for IC50: Homo sapiens. On the technique in general: Tetrazolium assays rely on reduction of a dye to a coloured formazan, in cell work by metabolically active cells.
For series [2], the system named is MDA-MB-231 cells. Nature of the series: In vitro cytotoxicity, MTT assay. Format: cell-based, Human. Conditions: for IC50: Homo sapiens.
The nature of another series: Plasma pharmacokinetics. The format is in vivo. As to conditions: SD rats plasma, intraperitoneal, free group received DAS + ROZ. The procedure, abridged: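 Female SD rats (5 per group) got an intraperitoneal dose of either the free two-drug combination or the micelle formulation, at 5 mg/kg of the kinase inhibitor. Blood (0.3 mL) was taken from 0 min to 24 h and spun at 4000 rpm for 10 min. Plasma (100 µL) was mixed with methanol (300 µL) plus diclofenac sodium internal standard, spun, and analysed by HPLC. Parameters were derived from the concentration–time data.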

Series [3] relates to MCF-7 cells. Description: Transwell migration experiment. As to conditions: 24 h treatment. The format is cell-based, Human.
The subject of series [4] is MDA-MB-231 cells. Nature of the series: Transwell migration experiment. Format: cell-based, Human. Conditions: 24 h treatment.

Usually IC50 stands for the concentration that gives 50% inhibition. Read a low IC50 as greater potency in that assay.

On to `Cc1nc(Nc2ncc(C(=O)Nc3c(C)cccc3Cl)s2)cc(N2CCN(CCO)CC2)n1` [DAS, Dasatinib], for which the IC50 in the series with MCF-7 cells [1] (MCF7, 24 h) turned out to be 52 ± 6.83 µM; with MCF-7 cells [1] (MCF7, 48 h) it was 31.2 ± 2.8 µM; in the series with MDA-MB-231 cells [2] (MDA-MB-231, 24 h), 73.6 ± 3.8 µM; with MDA-MB-231 cells [2] (MDA-MB-231, 48 h), 64.7 ± 2.63 µM. The “AUC0-∞ of DAS” value in the series “Plasma pharmacokinetics” (DAS 5 mg/kg) is 2380 ± 1120 ng·h/mL. For the same compound, the “AUC0–24 of DAS” value in the series “Plasma pharmacokinetics” (DAS 5 mg/kg) is 2260 ± 930 ng·h/mL.

Take `CN(CCOc1ccc(CC2SC(=O)NC2=O)cc1)c1ccccn1` (centres unmarked) [ROZ, rosiglitazone]: the IC50 was 102 ± 6.2 µM with MCF-7 cells [1] (MCF7, 48 h) and 259 ± 27.5 µM in the series on MDA-MB-231 cells [2] (MDA-MB-231, 48 h). Besides, the cell survival rate entry was “higher than 90%” with MCF-7 cells [1] (MCF-7 cells, 24 h incubation) and “higher than 90%” in the series with MDA-MB-231 cells [2] (MDA-MB-231 cells, 24 h incubation). The “number of cells penetrating the membrane (migration)” value in the series with MCF-7 cells [3] and in the series on MDA-MB-231 cells [4] was “significantly reduced” throughout. The “AUC0–24 of ROZ” value in the series “Plasma pharmacokinetics” (DAS dose 5 mg/kg) turned out to be 41060 ± 10850 ng·h/mL. The “AUC0–∞ of ROZ” value in “Plasma pharmacokinetics” (DAS dose 5 mg/kg) came out at 41340 ± 10680 ng·h/mL.
